For series [1], the system named is Mus musculus. Nature of the series: Toxicity in BALB/c mouse assessed as occurrence of edema at 150 mg/kg/day, po. The conditions noted are these: in vivo. The arrangement: route oral. The class given is organism-based. In short, it runs like this: (§1)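 Female BALB/c mice (n = 5 per dose), dosed once daily for 5 consecutive days p.o. (20 ml/kg) or i.v. (10 ml/kg) with compound in sterile water, prepared fresh daily under yellow light. Vehicle controls n = 5 per route. Clinical observations, body weights, serum chemistry and hematology on day 6 before necropsy; histopathology of formalin-fixed tissues. Chemistry analysed by one-way ANOVA with Dunnett's posttest.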

Series [2] can be described thus: Half life in Swiss Webster mouse at 4.9 mg/kg, iv by HPLC-MS/MS analysis. The class given is ADME, organism-based. More on the design: dose 4.9 mg/kg, route intravenous. The settings on record: in vivo. In short, it runs like this:
(§2)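 Male Swiss Webster mice, n = 3 per time point. For i.v., the compound was dissolved in sterile water, diluted 1:1 with 2× saline, and given as a tail-vein bolus over ~10–20 s. For p.o., it was given by gavage in sterile water. Dose volume was 5 ml/kg. Terminal plasma was taken from 5 min to 72 h and measured by HPLC-MS/MS (calibration 2.5–10,000 nM). Parameters came from noncompartmental analysis.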

Series [3] can be described thus: Half life in Swiss Webster mouse at 66 mg/kg, po by HPLC-MS/MS analysis. The settings on record: in vivo. The arrangement: dose 66 mg/kg, route oral. The format is ADME, organism-based. An outline of the steps: as §2
The subject of series [4] is Mus musculus. Nature of the series: Toxicity in BALB/c mouse assessed as ruffled fur at 50 mg/kg/day, ip administered for five days. The class given is organism-based. More on the design: route intraperitoneal. The settings on record: in vivo.
Series [5] in a line: AUC (0 to infinity) in Swiss Webster mouse at 4.9 mg/kg, iv by HPLC-MS/MS analysis. The class given is ADME, organism-based. The arrangement: time infinity, dose 4.9 mg/kg, route intravenous. The conditions noted are these: plasma. An outline of the steps: as §2
Series [6] can be described thus: Cmax in Swiss Webster mouse at 4.9 mg/kg, iv by HPLC-MS/MS analysis. The format is ADME, organism-based. The conditions noted are these: in vivo. More on the design: dose 4.9 mg/kg, route intravenous. In short, it runs like this: as §2
The nature of series [7]: Volume of distribution in Swiss Webster mouse at 4.9 mg/kg, iv by HPLC-MS/MS analysis. The class given is ADME, organism-based. The arrangement: dose 4.9 mg/kg, route intravenous. The conditions noted are these: in vivo. In short, it runs like this:
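Male Swiss Webster mice (n = 3 per time point) got a single tail-vein bolus over ~10 to 20 s, 5 ml/kg. Compound was dissolved in sterile water at 2× and diluted 1:1 with 2× saline. Terminal blood was taken from 5 min to 72 h, and plasma was quantified by HPLC-MS/MS. Vss came from noncompartmental analysis.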

Series [8] in a line: Cmax in Swiss Webster mouse at 16.5 mg/kg, po by HPLC-MS/MS analysis. The class given is ADME, organism-based. More on the design: dose 16.5 mg/kg, route oral. The conditions noted are these: in vivo. An outline of the steps: as §2
For series [9], the system named is Mus musculus. Nature of the series: (§3) Volume of distribution in Swiss Webster mouse at 66 mg/kg, po by HPLC-MS/MS analysis. The format is ADME, organism-based. The settings on record: in vivo. More on the design: dose 66 mg/kg, route oral. An outline of the steps: (§4)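 Male Swiss Webster mice (n = 3 per time point), single dose by oral gavage (sterile water solution) or tail-vein bolus i.v. (water diluted 1:1 with 2× saline, over ~10–20 s); dose volume 5 ml/kg. Terminal blood sampled from 5 min to 72 h postdose; plasma quantified by HPLC-MS/MS (positive-ion SRM). Noncompartmental analysis gave Cmax, Tmax, AUC0-∞, CL, Vss; bioavailability from p.o. versus i.v. exposure.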

Series [10] is described as follows: Cmax in Swiss Webster mouse at 131 mg/kg, po by HPLC-MS/MS analysis. The format is ADME, organism-based. The arrangement: dose 131 mg/kg, route oral. The conditions noted are these: in vivo. In short, it runs like this:
as §2

Series [11] concerns Mus musculus. Nature of the series: Volume of distribution in Swiss Webster mouse at 131 mg/kg, po by HPLC-MS/MS analysis. The format is ADME, organism-based. More on the design: dose 131 mg/kg, route oral. The settings on record: in vivo. An outline of the steps: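 Male Swiss Webster mice (n = 3 per time point) got a single oral gavage dose in sterile water, 5 ml/kg. The 5 mM formulation was a clear solution; the 20 and 40 mM formulations were gelatinous. Terminal blood was collected from 5 min to 72 h postdose, and plasma was analysed by HPLC-MS/MS. Volume of distribution came from noncompartmental analysis.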

Series [12] is described as follows: Oral bioavailability in Swiss Webster mouse at 131 mg/kg by HPLC-MS/MS analysis. The class given is ADME, organism-based. The settings on record: in vivo. In short, it runs like this: as §4
The test system of series [13] is Mus musculus. Nature of the series: Toxicity in BALB/c mouse assessed as occurrence of tremor at 10 mg/kg/day, iv administered for five days measured on day 2. The class given is organism-based. The conditions noted are these: in vivo. More on the design: route intravenous. In short, it runs like this: as §1
Series [14] concerns Mus musculus. Nature of the series: Toxicity in BALB/c mouse assessed as decrease in body weight at 150 mg/kg/day, po administered for five days. The format is organism-based. The arrangement: route oral. The settings on record: in vivo. An outline of the steps: as §1
The test system of series [15] is Mus musculus. Nature of the series: Renal toxicity in BALB/c mouse assessed as phosphorus level in serum at 10 mg/kg/day, iv administered for five days ((Rvb= 6.1 mg/dl). The class given is organism-based. The arrangement: route intravenous. The settings on record: in vivo. In short, it runs like this: as §1
The test system of series [16] is Mus musculus. Nature of the series: Hepatotoxicity in BALB/c mouse assessed as alkaline phosphatase level in serum at 100 mg/kg/day, po administered for five days (Rvb= 129 U/L). The format is toxicity, organism-based. The conditions noted are these: in vivo. The arrangement: route oral.
Series [17] can be described thus: Induction of mutagenicity in Salmonella serovar Typhimurium TA 100 assessed as number of revertant colonies at 100 ug by Ames assay in presence of Aroclor 1254-induced rat liver S9 metabolic activation system. The format is toxicity, subcellular, Salmonella enterica subsp. enterica serovar Typhimurium. An outline of the steps:
(§5)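 Ames plate incorporation with S. Typhimurium TA98 and TA100, with or without Aroclor 1254-induced rat liver S9 (10% vol/vol). Compound was dissolved in sterile water and serially diluted to 1–500 μg/plate. Positive controls were 2-nitrofluorene and sodium azide without S9, and 2-aminoanthracene with S9; sterile water and DMSO served as vehicles. Revertant colonies and background lawn were scored. A mutagen was defined as a mean revertant count at least 2-fold over solvent control. Single experiment.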

Series [18] in a line: Induction of mutagenicity in Salmonella serovar Typhimurium TA 98 assessed as number of revertant colonies at 5 ug by Ames assay. The format is toxicity, Salmonella enterica subsp. enterica serovar Typhimurium. The settings on record: in vivo. An outline of the steps: as §5
In general terms: The Ames test uses bacterial strains that need an amino acid and regain growth without it when mutated back.

Series [19] is described as follows: Induction of mutagenicity in Salmonella serovar Typhimurium TA 98 assessed as number of revertant colonies at 50 ug by Ames assay. The class given is toxicity, Salmonella enterica subsp. enterica serovar Typhimurium. An outline of the steps:
(§6)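 Plate incorporation test, S. Typhimurium TA98 (and TA100), with or without Aroclor 1254-induced rat liver S9 (10% vol/vol). Compound dissolved in sterile water, serially diluted to 1–1,000 or 1–500 μg/plate. Positive controls: 2-nitrofluorene and sodium azide without S9, 2-aminoanthracene with S9; water and DMSO vehicle controls. Revertant colonies and background lawn scored; mutagen if mean revertants ≥2-fold solvent control. Single experiment.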

Series [20] can be described thus: Induction of mutagenicity in Salmonella serovar Typhimurium TA 98 assessed as number of revertant colonies at 100 ug by Ames assay. The format is toxicity, Salmonella enterica subsp. enterica serovar Typhimurium. The settings on record: in vivo. In short, it runs like this:
as §5

A short description of series [21]: Induction of mutagenicity in Salmonella serovar Typhimurium TA 98 assessed as number of revertant colonies at 500 ug by Ames assay. The class given is toxicity, Salmonella enterica subsp. enterica serovar Typhimurium. An outline of the steps:
as §6

A further series has as its system Leishmania donovani. Nature of the series: Antileishmanial activity against Leishmania donovani promastigotes in BALB/c mouse assessed as inhibition of liver parasitemia at 30 mg/kg/day, ip administered for five days. The class given is functional, organism-based. An outline of the steps:
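Murine VL model in L. donovani-infected mice. Compounds were dissolved in water and given i.p. or p.o. once daily for 5 days (4 days for one i.p. regimen). Liver parasitemia was compared with untreated controls by unpaired Student's t test, P ≤ 0.05.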

Series [22] in a line: as §3. The class given is ADME, organism-based. More on the design: dose 66 mg/kg, route oral. The conditions noted are these: Swiss Webster, in vivo. In short, it runs like this: as §4
The nature of series [23]: Tmax in Swiss Webster mouse at 5 mg/kg, iv by HPLC-MS/MS analysis. More on the design: dose 5 mg/kg, route intravenous. The settings on record: in vivo. The class given is ADME, organism-based. An outline of the steps: as §4
A short description of series [24]: Clearance in Swiss Webster mouse at 5 mg/kg, iv by HPLC-MS/MS analysis. The class given is ADME, organism-based. More on the design: dose 5 mg/kg, route intravenous. The conditions noted are these: in vivo. An outline of the steps:
as §2

Series [25] concerns Mus musculus. Nature of the series: Hepatotoxicity in BALB/c mouse assessed as AST level in serum at 30 mg/kg/day, iv administered for five days (Rvb= 65 U/L). The class given is toxicity, organism-based. The arrangement: route intravenous. The settings on record: in vivo.
Series [26] relates to Mus musculus. Nature of the series: Hepatotoxicity in BALB/c mouse assessed as ALT level in serum at 100 mg/kg/day, po administered for five days (Rvb= 36 U/L). The conditions noted are these: in vivo. The class given is toxicity, organism-based. More on the design: route oral.
The subject of series [27] is Mus musculus. Nature of the series: Renal toxicity in BALB/c mouse assessed as blood urea nitrogen level in serum at 30 mg/kg/day, iv administered for five days (Rvb= 20 mg/dl). The arrangement: route intravenous. The conditions noted are these: in vivo. The format is organism-based. An outline of the steps:
as §1

The structures appear in SMILES notation. The source made the active and inactive calls.

The half-life is how long it takes for the measured level to halve. A word on the AUC(0-inf): it is the area under the concentration-time curve extrapolated to infinity. Low readings indicate less exposure, high ones more exposure. The term Cmax denotes the maximum level reached in the sampled fluid or tissue. A word on the bioavailability: it is the share of a dose that reaches the circulation, judged against a reference dose that is usually intravenous. With `CCOc1cc(NC(=N)c2ccccn2)ccc1-c1ccc(-c2ccc(NC(=N)c3ccccn3)cc2OCC)o1`, the Activity result was “Toxic” in the series on Mus musculus [1]; “Toxic” in the series on Mus musculus [4]; “Toxic” in the series with Mus musculus [13]; “Toxic” in the series with Mus musculus [14]; 8.1 mg/dL in the series on Mus musculus [15]; 120 U/L with Mus musculus [16]. The results for the half-life in [2] and in [3] were 18 h and 30 h, respectively. Besides, the AUC(0-inf) in series [5] amounted to 4.5 µM·h. The Cmax in series [6] came out at 4240 nM; in series [8], 20 nM; in series [10] it was 1680 nM. Also, the Vd in series [7] was 22 L/kg; in the series with Mus musculus [9] it was 71 L/kg; with Mus musculus [11] it was 76 L/kg. Also, the bioavailability in series [12] worked out at 25%.

As usually defined, the Tmax is the time at which the peak concentration occurs. What is called clearance is a measure of how efficiently the substance is removed, as volume per time. Low readings indicate a low capacity for elimination, high ones a high capacity for elimination. For the compound `CC(C)Oc1cc(NC(=N)c2ccccn2)ccc1-c1ccc(-c2ccc(NC(=N)c3ccccn3)cc2OC(C)C)o1`, the Activity is 98 in series [17]; 29 in [18]; 28 in series [19]; 34 in [20]; 28 in series [21]; 73 U/L with Mus musculus [25]. Besides, the Activity was 34 U/L in the series on Mus musculus [26] and 24 mg/dL in the series on Mus musculus [27]. Moreover, in the series with Leishmania donovani, the outcome was Active. Also, the Tmax in series [22] worked out at 4.98 min; in [23], 5 min. In series [24], the clearance turned out to be 13.1 mL/min/kg.

Source of the values: ChEMBL document CHEMBL1275590, “Novel arylimidamides for treatment of visceral leishmaniasis” (Antimicrob Agents Chemother, 2010).
